Measured values reported in ChEMBL document CHEMBL1125875, “Renin inhibitory peptides. Incorporation of polar, hydrophilic end groups into an active renin inhibitory peptide template and their evaluation in a human renin infused rat model and in conscious sodium-depleted monkeys” (J Med Chem, 1991).
Numbered stars: 1 amine (or outer) side, 2 acyl side, 3 side chain; on linkers, the order of the positions; unused ones are H or OH. Square brackets hold non-standard residues; d marks the D form. Peptide text beside a SMILES is read from it. * marks the point of attachment. ξ: configuration not given here. LeuΨ(ξCHOHCH2)Val = CC(C)C[C@H](N[*:1])C(O)C[C@H](C(=O)[*:2])C(C)C; X1 = CC(C)[C@H](C[C@H](O)[C@H](CC1CCCCC1)N[*:1])C(=O)[*:2]; Suberoyl(NMe-taurine) = CN(CCS(=O)(=O)O)C(=O)CCCCCCC(=O)*; X3 = CC(C)C[C@H](N[*:1])[C@@H](O)C[C@H](C(=O)[*:2])C(C)C; NH(2-picolyl-N-oxide) = [O-][n+]1ccccc1CN*; γGlu = O=C(O)[C@H](CCC(=O)[*:2])N[*:1]; NMeH = CN[C@@H](Cc1c[nH]cn1)C(=O)O; NHCH2(2-pyridyl) = c1ccc(CN*)nc1; X4 = O=C(CCCO[P+]([O-])(O)O)*; X5 = O=C(CCCOP(=O)(O)O)*; X2 = O=C(COP(=O)(O)O)*

Each compound was assayed against T1, Renin (Homo sapiens, UniProt P00797) (assay: Inhibition of human plasma renin.).
T1 sequence (P00797 whole entry): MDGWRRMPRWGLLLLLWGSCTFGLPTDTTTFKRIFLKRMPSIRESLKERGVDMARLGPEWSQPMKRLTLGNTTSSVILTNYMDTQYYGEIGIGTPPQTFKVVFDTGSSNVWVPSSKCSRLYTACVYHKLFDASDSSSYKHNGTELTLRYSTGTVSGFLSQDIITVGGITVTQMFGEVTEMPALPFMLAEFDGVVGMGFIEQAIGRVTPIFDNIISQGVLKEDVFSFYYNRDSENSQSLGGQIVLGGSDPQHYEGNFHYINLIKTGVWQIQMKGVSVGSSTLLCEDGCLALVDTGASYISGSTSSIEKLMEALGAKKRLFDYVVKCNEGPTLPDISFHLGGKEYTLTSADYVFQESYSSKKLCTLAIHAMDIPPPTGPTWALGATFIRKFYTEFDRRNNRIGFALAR
Assay type: cell-free
Procedure, shortened: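 IC50 taken as the inhibitor concentration at which 50% of renin enzymatic activity remains.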

| Compound | IC50 [pM] |
| --- | --- |
| CC[C@H](C)[C@H](NC(=O)[C@@H](CC(O)[C@H](CC(C)C)NC(=O)[C@H](Cc1cnc[nH]1)N(C)C(=O)[C@H](Cc1ccccc1)NC(=O)[C@@H]1CCCN1C(=O)CCCO[P+]([O-])(O)O)C(C)C)C(=O)NCc1cccc[n+]1[O-] (some centres undefined) (X4-PF[NMeH][LeuΨ(ξCHOHCH2)Val]I-{NH(2-picolyl-N-oxide)}) | 1900 |
| CC[C@H](C)[C@H](NC(=O)[C@@H](C[C@H](O)[C@H](CC(C)C)NC(=O)[C@H](Cc1c[nH]cn1)N(C)C(=O)[C@H](Cc1ccccc1)NC(=O)CCCCCCC(=O)N(C)CCS(=O)(=O)O)C(C)C)C(=O)NCc1cccc[n+]1[O-] | 1200 |
| CC[C@H](C)[C@H](NC(=O)[C@@H](CC(O)[C@H](CC(C)C)NC(=O)[C@H](Cc1c[nH]cn1)N(C)C(=O)[C@H](Cc1ccccc1)NC(=O)[C@@H]1CCCN1C(=O)COP(=O)(O)O)C(C)C)C(=O)NCc1cccc[n+]1[O-] (some centres undefined) (X2-PF[NMeH][LeuΨ(ξCHOHCH2)Val]I-{NH(2-picolyl-N-oxide)}) | 2500 |
| CC(C)CCNC(=O)[C@@H](C[C@H](O)[C@H](CC1CCCCC1)NC(=O)[C@H](Cc1c[nH]cn1)N(C)C(=O)[C@H](Cc1ccccc1)NC(=O)CC(C)(C)N)C(C)C | 410 |
| CC[C@H](C)[C@H](NC(=O)[C@@H](C[C@H](O)[C@H](CC1CCCCC1)NC(=O)[C@H](Cc1c[nH]cn1)N(C)C(=O)[C@H](Cc1ccccc1)NC(=O)[C@@H]1CCCN1C(=O)CC[C@H](N)C(=O)O)C(C)C)C(=O)NCc1ccccn1 (γGlu-PF[NMeH][X1]I-{NHCH2(2-pyridyl)}) | 290 |
| CC[C@H](C)[C@H](NC(=O)[C@@H](C[C@H](O)[C@H](CC(C)C)NC(=O)[C@H](Cc1c[nH]cn1)N(C)C(=O)[C@H](Cc1ccccc1)NC(=O)[C@@H]1CCCN1C(=O)COP(=O)(O)O)C(C)C)C(=O)NCc1ccccn1 (X2-PF[NMeH][X3]I-{NHCH2(2-pyridyl)}) | 1600 |
| CC[C@H](C)[C@H](NC(=O)[C@@H](C[C@H](O)[C@H](CC(C)C)NC(=O)[C@H](Cc1c[nH]cn1)N(C)C(=O)[C@H](Cc1ccccc1)NC(=O)CCCCCCC(=O)N(C)CCS(=O)(=O)O)C(C)C)C(=O)NCc1ccccn1 | 660 |
| CC[C@H](C)[C@H](NC(=O)[C@@H](C[C@H](O)[C@H](CC1CCCCC1)NC(=O)[C@H](Cc1c[nH]cn1)N(C)C(=O)[C@H](Cc1ccccc1)NC(=O)[C@@H]1CCCN1C(=O)CC[C@H](N)C(=O)O)C(C)C)C(=O)NCc1cccc[n+]1[O-] (γGlu-PF[NMeH][X1]I-{NH(2-picolyl-N-oxide)}) | 320 |
| CC[C@H](C)[C@H](NC(=O)[C@@H](C[C@H](O)[C@H](CC1CCCCC1)NC(=O)[C@H](Cc1c[nH]cn1)N(C)C(=O)[C@H](Cc1ccccc1)NC(=O)CC(C)(C)N)C(C)C)C(=O)NCc1ccccn1 | 290 |
| CC[C@H](C)[C@H](NC(=O)[C@@H](CC(O)[C@H](CC(C)C)NC(=O)[C@H](Cc1c[nH]cn1)N(C)C(=O)[C@H](Cc1ccccc1)NC(=O)[C@@H]1CCCN1C(=O)CCCCCCC(=O)N(C)CCS(=O)(=O)O)C(C)C)C(=O)NCc1cccc[n+]1[O-] (some centres undefined) ({Suberoyl(NMe-taurine)}-PF[NMeH][LeuΨ(ξCHOHCH2)Val]I-{NH(2-picolyl-N-oxide)}) | 310 |
| CC[C@H](C)[C@H](NC(=O)[C@@H](C[C@H](O)[C@H](CC1CCCCC1)NC(=O)[C@H](Cc1c[nH]cn1)N(C)C(=O)[C@H](Cc1ccccc1)NC(=O)CC(C)(C)N)C(C)C)C(=O)NCc1cccc[n+]1[O-] | 430 |
| CC[C@H](C)[C@H](NC(=O)[C@@H](CC(O)[C@H](CC(C)C)NC(=O)[C@H](Cc1c[nH]cn1)N(C)C(=O)[C@H](Cc1ccccc1)NC(=O)[C@@H]1CCCN1C(=O)CCCCCCC(=O)N(C)CCS(=O)(=O)O)C(C)C)C(=O)NCc1ccccn1 (some centres undefined) ({Suberoyl(NMe-taurine)}-PF[NMeH][LeuΨ(ξCHOHCH2)Val]I-{NHCH2(2-pyridyl)}) | 1800 |
| CC(C)CCNC(=O)[C@@H](C[C@H](O)[C@H](CC1CCCCC1)NC(=O)[C@H](Cc1c[nH]cn1)N(C)C(=O)[C@H](Cc1ccccc1)NC(=O)[C@@H]1CCCN1C(=O)CC[C@H](N)C(=O)O)C(C)C | 280 |
| CC[C@H](C)[C@H](NC(=O)[C@@H](C[C@H](O)[C@H](CC(C)C)NC(=O)[C@H](Cc1c[nH]cn1)N(C)C(=O)[C@H](Cc1ccccc1)NC(=O)[C@@H]1CCCN1C(=O)CCCOP(=O)(O)O)C(C)C)C(=O)NCc1ccccn1 (X5-PF[NMeH][X3]I-{NHCH2(2-pyridyl)}) | 450 |
